Hits are enriched below; roughly 1.6% of the tested compounds scored in any of these assays.
DAGLB inhibitor: blocks human DAGLB lipase activity. Q8NCG7. HEK293T DAGLB membrane lysate, EnzChek fluorogenic substrate. inhibition, % at 5.17 µM. 0.059% of 340,000 active; in the data active = inhibition above about 34%;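 also: 0% = enzyme with vehicle and 100% = wells lacking enzyme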
Target sequence (Q8NCG7 whole entry, looked up): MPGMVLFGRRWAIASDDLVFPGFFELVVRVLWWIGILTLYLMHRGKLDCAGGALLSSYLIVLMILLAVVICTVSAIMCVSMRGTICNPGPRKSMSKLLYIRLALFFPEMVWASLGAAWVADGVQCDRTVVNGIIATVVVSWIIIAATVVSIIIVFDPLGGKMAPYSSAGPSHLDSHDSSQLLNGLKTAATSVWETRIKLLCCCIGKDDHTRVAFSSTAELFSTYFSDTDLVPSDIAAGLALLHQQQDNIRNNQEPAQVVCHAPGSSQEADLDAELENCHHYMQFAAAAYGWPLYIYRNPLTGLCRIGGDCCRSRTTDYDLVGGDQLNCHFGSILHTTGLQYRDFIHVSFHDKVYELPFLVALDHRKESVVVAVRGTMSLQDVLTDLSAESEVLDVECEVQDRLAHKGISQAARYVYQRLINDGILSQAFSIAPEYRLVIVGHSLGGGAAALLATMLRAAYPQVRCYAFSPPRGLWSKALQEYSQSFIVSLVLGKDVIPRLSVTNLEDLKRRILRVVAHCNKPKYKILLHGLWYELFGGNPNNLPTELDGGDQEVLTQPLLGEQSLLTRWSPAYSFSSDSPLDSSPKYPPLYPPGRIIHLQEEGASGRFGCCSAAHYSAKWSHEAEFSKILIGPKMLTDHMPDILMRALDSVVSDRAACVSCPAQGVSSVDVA
HTRA1 inhibitor: HTRA1 (human) protease inhibition. Q92743. recombinant HTRA1, FP-rhodamine activity-based probe, fluorescence polarization. inhibition, % at 5.96 µM. 0.5% of 340,000 active; in the data active = inhibition above about 36%;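 also: 0% = enzyme with DMSO and 100% = wells lacking enzyme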
TCR CD3 inh: human TCR-CD3 binding inhibition. TAMRA-labeled TCR probe fluorescence, biochemical. inhibition, % at 9.4 µM. 0.37% of 360,000 active. AID 651800;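 also: recombinant mutant TCR 2C K166C tagged with TAMRA read by polarization; 0% = receptor in buffer alone and 100% = receptor with positive control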
mABHD4 FP: inhibits mouse alpha/beta hydrolase domain 4; Q8VD66; purified mABHD4, FP-Rh probe fluorescence polarization; inhibition, % at 8.92 µM; 0.54% of 370,000 active; AID 720543;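 active = inhibition exceeding the mean over every tested compound plus 3 SD, cut at about 30% in these data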;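 also: 0% = plate median of compound wells and 100% = S159A mutant with DMSO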
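Assay system: Wild-type mouse ABHD4 protein | Medium: HEPES pH 7.0 buffer, 150 mM NaCl, 0.01% Pluronic F-127 | Incubation: Enzyme–compound pre-incubation 45 min, then probe 60 min, both 25 °C | Technique: Fluorescence polarization with parallel and perpendicular emission, 525/598 nm | Evaluation: % inhibition of FP-Rh probe binding versus controls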
SIAE primary: blocks human sialic acid acetylesterase; 0.69% of 370,000 active; SIAE FP-Rh probe binding, fluorescence polarization; Q9HAT2; inhibition, % at 9.66 µM;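 active = inhibition above a cutoff: mean of compounds within the control limits plus 3 SD of those, cut at about 17% in these data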;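 also: 0% = plate median of compound wells and 100% = probe without SIAE protein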
BSA TAMRA ctr: interferes with TAMRA-BSA probe, flagging TCR-CD3 hits; shares compounds with TCR CD3 inh; inhibition, % at 9.4 µM; AID 652035; 10% of 1,200 active; TAMRA-labeled BSA probe fluorescence counterscreen; in the data active = inhibition above about 23%;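 also: 0% = buffer low control and 100% = reference high control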
TCR-CD3 inh conf: confirmation of human TCR-CD3 interaction inhibitors | shares compounds with TCR CD3 inh | TAMRA-labeled TCR probe fluorescence binding assay | inhibition, % at 9.4 µM | 48% of 1,200 active | AID 652036
mABHD4 conf: ABHD4 (mouse) inhibition, FP confirmation; inhibition, % at 8.92 µM; 55% of 1,800 active; purified mABHD4, FP-Rh probe fluorescence polarization; shares compounds with mABHD4 FP;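 active = mean inhibition across replicates above the hit cutoff set in the primary screen, cut at about 30% in these data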;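 also: 0% = wild-type ABHD4 with DMSO and 100% = catalytically dead S159A mutant with DMSO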
SIAE confirm: human SIAE inhibition, confirmation; shares compounds with SIAE primary; inhibition, % at 9.66 µM; SIAE FP-Rh activity-based probe, fluorescence polarization; 13% of 2,300 active;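 active = mean inhibition of the replicates above the hit cutoff set in the primary screen, cut at about 17% in these data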;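 also: 0% = SIAE with DMSO and probe and 100% = probe without SIAE; inhibitors lower polarization as more probe stays unbound to SIAE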
* marks the source's active call; other numbers are inactive results; · = not tested or not shown; + = active, no number. Rule as the data show it, unless noted: active = inhibition above about 19%; inactive = the rest.

SMILES	DAGLB inhibitor	HTRA1 inhibitor	TCR CD3 inh	mABHD4 FP	SIAE primary	mABHD4 conf	others
Cc1cccc(C(C)c2cnc[nH]2)c1C (centres undefined)	·	·	·	-2	0	·
COc1cc(/C=C/c2nc3ccccc3c(=O)n2-c2ccc(O)cc2)ccc1O	-3	0	3	39*	8	45*
COC(=O)C1=C(c2ccc(OCc3ccccc3)cc2)C[C@@H]2CC[C@H]1N2C(=O)NCc1cccc(OC)c1	-8	-37	2	31*	-11	35*
Cc1cccc(-c2nc3ccc(C(=O)N4CCC5(CC4)OCCO5)cc3nc2-c2cccc(C)c2)c1	-5	-35	2	32*	-7	48*
CCCCCSc1cc(OC)c(CCN)cc1OC	1	6	6	11	19*	·	SIAE confirm=2
O=C(NCCN1CCC2(CC1)C(=O)NCN2c1ccccc1)c1ccc2ccccc2c1	·	·	3	16	-1	·
COC(=O)C1=C(c2ccc(OCc3ccccc3)cc2)C[C@@H]2CC[C@H]1N2C(=O)NCc1ccccc1	-10	-23	7	21	-5	·
C[C@]12CC[C@@H]3c4ccc(O)c(O)c4CC[C@H]3[C@@H]1CC[C@@H]2O	0	28	11	30*	-7	19
C/C(=N\NC(=O)c1ccncc1)c1c(O)n(Cc2ccccc2)c(=O)[nH]c1=O	4	5	19*	8	0	·	BSA TAMRA ctr=-7;TCR-CD3 inh conf=11
Oc1ccc(C[C@H]2NCCc3cc(O)c(O)cc32)cc1O	-2	28	113*	15	16	·	BSA TAMRA ctr=-5;TCR-CD3 inh conf=19*
C/C(=N\NC(=O)c1ccccc1O)c1c(O)n(C2CCCCC2)c(=O)[nH]c1=O	15	17	15	37*	-6	44*
CC(=O)Nc1ccc(C=C2C(=O)NC(=O)NC2=O)cc1	-2	-1	51*	9	-1	·	BSA TAMRA ctr=-3;TCR-CD3 inh conf=-4
O=C1CC(c2cccnc2)=NN1c1ccccc1	8	4	7	4	28*	·	SIAE confirm=-7
O=C(N/N=C/c1c(O)n(-c2ccccc2)c(=S)[nH]c1=O)c1ccccc1	·	·	27*	3	-11	·	BSA TAMRA ctr=-11;TCR-CD3 inh conf=7
CCOP(=O)(OCC)C(NC(=O)c1ccccc1C)C(Cl)(Cl)Cl (centres undefined)	-1	6	-1	-4	19*	·	SIAE confirm=2
O=C(N/N=C/c1c(O)n(Cc2ccccc2)c(=O)[nH]c1=O)c1ccncc1	·	·	26*	24	4	·	BSA TAMRA ctr=-11;TCR-CD3 inh conf=9
O=P(OCCCl)(OCCCl)OCCCl	·	·	-4	6	11	·
Cc1cc(OCC(=O)N2CCC(C(N)=O)CC2)c2c3c(c(=O)oc2c1)CCCC3	-1	-2	-2	-1	18*	·	SIAE confirm=6
COCOC1CCC2C3CCC4=CC(=O)CCC4=C3C=CC12C (centres undefined)	0	10	5	26	5	·
N#CC[N+]1(CCCNP2(=O)C=C(c3ccccc3)OC(c3ccccc3)=C2)CCOCC1	1	3	0	-1	18*	·	SIAE confirm=-4
CCCCCCn1c(O)c(C=Nc2ccccc2N2CCOCC2)c(=O)[nH]c1=S	·	·	2	-1	0	·
OCCNc1c2c(nc3ccccc13)CCCC2	0	1	-2	2	6	·
COC(=O)C1=C(c2ccc(OCc3ccccc3)cc2)C[C@@H]2CC[C@H]1N2C(=O)NCc1ccc2c(c1)OCO2	-8	-24	4	51*	0	33*
C/C(=N\Nc1ccccc1)c1c(O)n(Cc2ccccc2)c(=O)[nH]c1=O	5	-8	13	-7	0	·
Cc1ccc(-n2c(=S)[nH]c3ccc(C)cc3c2=O)cc1	1	-2	-6	46*	-4	33*
SMILES	DAGLB inhibitor	HTRA1 inhibitor	TCR CD3 inh	mABHD4 FP	SIAE primary	mABHD4 conf	others
COc1ccc(C(O)P(=O)(Oc2ccccc2)Oc2ccccc2)cc1 (centres undefined)	21	-5	2	25	-8	·
Cc1cc(N2CCNC[C@H]2C)ccc1N1CC[C@H](O)C1	·	·	8	20	6	·
O=C(N/N=C/c1c(O)n(Cc2ccc(F)cc2)c(=O)[nH]c1=O)c1ccccc1	7	10	11	10	-3	·
CCCCN1CCN(C(=O)COc2cc(=O)n(C)c3ccccc23)CC1	·	·	·	3	-1	·
CC(C)C[C@H]1N=C(c2ccccc2)c2ccccc2N(CC(=O)NC(C)(C)C)C1=O	·	·	·	8	3	·
COC(=O)C1=C(c2ccc(OCc3ccccc3)cc2)C[C@@H]2CC[C@H]1N2C(=O)NCc1ccc(C(C)(C)C)cc1	-19	-32	-1	33*	-3	50*
O=C(NCCN1CCC2(CC1)C(=O)NCN2c1ccccc1)c1cccs1	·	·	4	2	-1	·
NC(=O)c1ccc(N=Cc2c(O)n(Cc3ccco3)c(=O)[nH]c2=O)cc1	1	-3	21*	-4	-2	·	BSA TAMRA ctr=13;TCR-CD3 inh conf=26*
C/C(=N\NC(=O)c1ccccc1O)c1c(O)n(Cc2ccccc2)c(=O)[nH]c1=O	14	23	34*	25	4	·	BSA TAMRA ctr=-15;TCR-CD3 inh conf=37*
CC(C)C(C(=O)NC(C)(C)C)N1C(=O)CN=C(c2ccccc2)c2ccccc21 (centres undefined)	·	·	·	-2	9	·
CCN1/C(=C/C=C/C2=[N+](CC)c3ccccc3C2(C)C)C(C)(C)c2ccccc21	-78	-288	-83	+	+	+	SIAE confirm=+
COc1cc2c(cc1O)CC1c3c(cc(O)c(OC)c3-2)CCN1C (centres undefined)	2	8	22*	24	11	·	BSA TAMRA ctr=-1;TCR-CD3 inh conf=7
O=C(N/N=C/c1c(O)n(C2CC2)c(=S)[nH]c1=O)c1ccccc1O	2	4	11	35*	-22	25
O=C(NCCN1CCC2(CC1)C(=O)NCN2c1ccccc1)c1ccc(Cl)cc1	·	·	6	7	6	·
Cc1ccc(-n2c(=S)[nH]c3ccccc3c2=O)cc1F	0	-40	9	17	-15	·
O=S(=O)(c1ccc(Cl)cc1)N1Cc2ccc(Br)cc2-n2nncc2C1	·	·	-6	2	2	·
CC[C@]12CCN(CC3(O)CC3)C(Cc3ccc(O)cc31)C2(C)C	·	·	1	0	2	·
CNc1ccc2oc(C[C@H]3O[C@@]4(CC[C@H]3C)O[C@H]([C@H](C)C(=O)c3ccc[nH]3)[C@H](C)C[C@H]4C)nc2c1C(=O)O	15	35	0	30*	11	19
CN1C[C@H](O)[C@H]2C[C@@H]1c1ccccc1O2	·	·	0	-1	-5	·
COc1cc2c(cc1OC)-c1c(OC)c(OC)cc3c1[C@H](C2)N(C)CC3	4	15	-3	17	10	·
CCOC(=O)CC[C@@H]1CC[C@]2(CCCN(Cc3cccnc3)C2)O1	·	·	·	2	4	·
Cc1cc(OCC(=O)O)c2c3c(c(=O)oc2c1)CCCC3	2	4	6	-2	3	·
